# Active and inactive are the calls of the source. The rule behind the calls is not given here.
# Key:
# [1] = molecular target: Casein kinase II subunit beta (Mus musculus) (UniProt P67871); test: Binding affinity to CK2 beta subunit in mouse HT22 cell lysate by Western blot analysis; type: cell-free; conditions: HT-22
# Procedure, shortened: (§1)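 Bead pull-down from HT22 cell or mouse brain extracts, with ethanolamine beads lacking ligand as control. Specificity was tested by adding excess free inhibitor to the extracts before binding.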
# [2] = molecular target: Casein kinase II subunit beta (Mus musculus, UniProt P67871); test: Binding affinity to […] in mouse brain homogenate after 3 hrs by competition affinity chromatographic analysis; type: tissue-based
# Procedure, shortened: (§2)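 Mouse brain lysate applied to a KinAffinity matrix of mixed immobilized broad-spectrum kinase inhibitors at highest loading density, with increasing concentrations of free inhibitor added. […] Separate titrations of the immobilized ligands gave BC50 values.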
# [3] = molecular target: Glycogen synthase kinase-3 beta (Homo sapiens, UniProt P49841); test: Inhibition of human recombinant GSK3beta expressed in insect cells using YRRAAVPPSPSLSRHSSPHQ-phosphoS-EDEEE as substrate and [gamma33P]ATP after 30 mins by scintillation counting
# [4] = molecular target: Dual specificity tyrosine-phosphorylation-regulated kinase 1A (Rattus norvegicus, UniProt Q63470); test: Inhibition of rat DYRK1A isolated from brain using KKISGRLSPIMTEQ as substrate and [gamma33P]ATP after 30 mins by scintillation counting
# [5] = molecular target: Protein VAC14 homolog (Mus musculus) (UniProt Q80WQ2); test: Binding affinity to VAC14 in mouse HT22 cell lysate by Western blot analysis; type: cell-free; conditions: HT-22; procedure, shortened: as §1
# [6] = molecular target: Casein kinase II subunit alpha (Mus musculus) (UniProt Q60737); test: Binding affinity to CK2 alpha subunit in mouse HT22 cell lysate by Western blot analysis; type: cell-free; conditions: HT-22; procedure, shortened: as §1
# [7] = molecular target: Dual specificity protein kinase CLK2 (Mus musculus, UniProt O35491); test: Inhibition of mouse recombinant GST-tagged CLK2 expressed in Escherichia coli using GRSRSRSRSRSR as substrate and [gamma33P]ATP after 30 mins by scintillation counting
# Procedure, shortened: (§3)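 Panel of purified kinases (recombinant from several species plus native enzymes), each assayed radiometrically over a range of inhibitor concentrations; IC50 in μM calculated from the dose-response curves.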
# [8] = molecular target: Glycogen synthase kinase-3 alpha (Homo sapiens, UniProt P49840); test: Binding affinity to GSK3A
# [9] = molecular target: Dual specificity protein kinase CLK4 (Homo sapiens, UniProt Q9HAZ1); test: Binding affinity to CLK4
# [10] = tested on: HT-22; test: Downregulation of GSK3 expression in mouse HT22 cells after 4 hrs by Western blot analysis; type: functional, cell-based
# [11] = Inhibition of starfish CDK1/cyclin B using histone H1 as substrate and [gamma33P]ATP after 30 mins by scintillation counting; design: species or system Asteroidea; procedure, shortened: as §3
# [12] = molecular target: Dual specificity tyrosine-phosphorylation-regulated kinase 1A (Rattus norvegicus) (UniProt Q63470); test: Inhibition of DYRK1A in CD Sprague-Dawley rat brain assessed as inhibition of human APP-induced neurodegeneration after 3 hrs by fluorescence microscopic analysis
# [13] = molecular target: Dual specificity tyrosine-phosphorylation-regulated kinase 1A (Mus musculus) (UniProt Q61214); test: Inhibition of DYRK1A isolated from mouse HT22 cells; type: cell-free; conditions: HT-22
# [14] = molecular target: Casein kinase II subunit alpha (Mus musculus) (UniProt Q60737); test: Binding affinity to CK2 alpha subunit in mouse brain homogenate by Western blot analysis; type: tissue-based; procedure, shortened: as §1
# [15] = Inhibition of Leishmania major recombinant CK1 expressed in Escherichia coli using RRKHAAIGpSAYSITA as substrate and [gamma33P]ATP after 30 mins by scintillation counting; procedure, shortened: as §3
# [16] = molecular target: Dual specificity protein kinase CLK3 (Mus musculus, UniProt O35492); test: Inhibition of mouse recombinant GST-tagged CLK3 expressed in Escherichia coli using GRSRSRSRSRSR as substrate and [gamma33P]ATP after 30 mins by scintillation counting; procedure, shortened: as §3
# [17] = molecular target: Protein VAC14 homolog (Mus musculus, UniProt Q80WQ2); test: Binding affinity to VAC14 in mouse brain homogenate after 3 hrs by competition affinity chromatographic analysis; type: tissue-based; procedure, shortened: as §2
# [18] = molecular target: Dual specificity tyrosine-phosphorylation-regulated kinase 1A (Homo sapiens) (UniProt Q13627); test: Inhibition of human recombinant GST-tagged DYRK1A expressed in Escherichia coli using KKISGRLSPIMTEQ as substrate at 1 uM after 30 mins
# [19] = molecular target: Interleukin-1 receptor-associated kinase 1 (Homo sapiens, UniProt P51617); test: Binding affinity to IRAK1
# [20] = molecular target: Dual specificity tyrosine-phosphorylation-regulated kinase 3 (Homo sapiens) (UniProt O43781); test: Inhibition of human recombinant GST-tagged DYRK3 expressed in Escherichia coli using KKISGRLSPIMTEQ as substrate at 1 uM after 30 mins
# [21] = molecular target: Serine/threonine-protein kinase pim-3 (Homo sapiens) (UniProt Q86V86); test: Inhibition of human recombinant His6-tagged PIM3 expressed in Sf21 cells using RSRHSSYPAGT as substrate at 10 uM after 30 mins
# [22] = molecular target: Casein kinase II subunit alpha' (Mus musculus, UniProt O54833); test: Binding affinity to CSNK2A2 in mouse brain homogenate after 3 hrs by competition affinity chromatographic analysis; type: tissue-based; procedure, shortened: as §2
# [23] = molecular target: Dual specificity protein kinase CLK3 (Homo sapiens, UniProt P49761); test: Binding affinity to CLK3
smiles,measurement,setting,value
O=C1NC(Nc2ccccc2)=N/C1=C\c1ccc2c(c1)OCO2,Activity,[1],Active
same,Kd(free),[2],382 nM
same,IC50,[3],380 nM
same,IC50,[4],10 nM
same,Activity,[5],Active
same,Activity,[6],Active
same,IC50,[7],720 nM
same,Kd,[8],550 nM
same,Kd,[9],70 nM
same,Activity,[10],inactive
same,IC50,[11],> 30000 nM
same,inhibition,[12],Dose-dependent effect
same,inhibition,[13],Dose-dependent effect
same,Activity,[14],Active
same,IC50,[15],≥ 10000 nM
same,IC50,[16],> 10000 nM
same,Kd(free),[17],15265 nM
same,inhibition,[18],Active
same,Kd,[19],930 nM
same,inhibition,[20],Active
same,inhibition,[21],Active
same,Kd(free),[22],574 nM
same,Kd,[23],1100 nM

# Reference: ChEMBL document CHEMBL2176911 (J Med Chem, 2012)
